# Source: PubChem BioAssay AID2607 (Broad Institute, 2010)
# System: DRD fibroblasts (non-viral oncogenic) viability, Alamar Blue fluorescence, 48 h
# Assay: killing of non-viral oncogenic fibroblasts – cell-based, fluorescence, Alamar Blue, powder samples, dose response (AID 2607)
# Outline: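 Assay system – DRD fibroblasts · Amount – 1000 DRD cells per well · Dosing – two-fold dilution series, 0.01 to 5.33 µg/mL final compound · Buffer or medium – DMEM/M199 plus FBS · Incubation – 48 h compound at 37 °C, ~16 h dye · Technique – Alamar blue fluorescence, excitation 544 nm, emission 590 nm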
row,Structure (SMILES),EC50 [nM]
1,C=CCOc1ccccc1CN(C(=O)CCl)c1ccc2c(c1)OCO2,1140
2,COc1ccc(CN(CCC(c2ccccc2)c2ccc(OC(C)C)cc2)C(=O)CCl)cc1OC (centres undefined),622
3,CCCCCCCN(C(=O)CCl)c1cccc(C)c1,171
4,COC(=O)[C@@H]1Cc2c([nH]c3ccccc23)C(C)(C)N1C(=O)CCl,467
5,COc1ccc(C(C(=O)NC2CCCCC2)N(C(=O)CCl)c2cccc(Cl)c2)cc1 (centres undefined),137
6,COc1ccc(N(C(=O)CCl)C(C(=O)NCCc2ccccc2)c2cccs2)cc1Cl (centres undefined),34
7,COc1ccc(N(C(=O)CCl)C(C(=O)NCCc2ccccc2)c2cccs2)cc1 (centres undefined),214
8,CCOc1ccc(Nc2nc(N)nc(CCl)n2)cc1,183
9,Nc1nc(CCl)nc(Nc2ccc3ccccc3c2)n1,82
10,Cc1ccc(N(C(=O)CCl)C(C(=O)NC2CCCCC2)c2cccnc2)cc1C (centres undefined),147
11,O=C(CCl)N=c1sccn1Cc1ccccc1Cl,183
12,COc1cccc(N(C(=O)CCl)C(C(=O)NCCc2ccccc2)c2cccs2)c1 (centres undefined),145
13,COc1ccc(C(C(=O)NC2CCCCC2)N(C(=O)CCl)c2ccc(C)cc2)cc1 (centres undefined),143
14,Cc1ccc(C2CC(c3cccs3)=NN2C(=O)CCl)cc1 (centres undefined),1210
